Values after ≈ are worked out from the molar mass of the structure shown.
System: Colletotrichum camelliae
Assay: Antifungal activity against Colletotrichum camelliae assessed as inhibition of mycelial growth at 2000 ug/mL measured after 5 days of cultivation
Assay type: functional
Settings: 120 h, read-out: GI
Outline: (§1)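 Volatile constituents emulsified with emulsifier 0203-B (0.01% in medium) and mixed into PDA at 100, 500, 1000, 1500 or 2000 µg/mL in 9 cm plates. A 4 mm mycelial disk cut from a 4-day-old culture was placed centrally. Incubation was 5 days at 25 °C. Colony diameter was the mean of two readings. Inhibition = (C−T)×100/C against untreated and emulsifier controls. Three replicates.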

Row | SMILES | inhibition of growth at 2000 µg/mL [%]
1 | C=C[C@]1(C)CC[C@@H](C(C)(C)O)O1 [(E)-LINALOOL OXIDE] | 57.4
2 | OCc1ccccc1 [BENZYL ALCOHOL] | 83.3
3 | CC/C=C\CCO [CIS-3-HEXENOL] | 79.6
4 | C=C[C@]1(C)CC[C@H](C(C)(C)O)O1 [CIS-FURANOID] | 57.4
5 | CC(C)=CCC/C(C)=C/CO [GERANIOL] | 100
6 | C=CC(C)(O)CCC=C(C)C (stereo not drawn) [LINALOOL] | 100
7 | COC(=O)c1ccccc1O [METHYL SALICYLATE] | 100
8 | OCCc1ccccc1 [PHENYLETHYL ALCOHOL] | 92.6

System: Colletotrichum camelliae
Assay: Antifungal activity against Colletotrichum camelliae assessed as inhibition of mycelial growth at 1500 ug/mL measured after 5 days of cultivation
Assay type: functional
Settings: 120 h, read-out: GI
Outline: as §1

Row | SMILES | inhibition of growth at 1500 µg/mL [%]
9 | C=C[C@]1(C)CC[C@@H](C(C)(C)O)O1 [(E)-LINALOOL OXIDE] | 48.1
10 | OCc1ccccc1 [BENZYL ALCOHOL] | 68.5
11 | CC/C=C\CCO [CIS-3-HEXENOL] | 74.1
12 | C=C[C@]1(C)CC[C@H](C(C)(C)O)O1 [CIS-FURANOID] | 48.1
13 | CC(C)=CCC/C(C)=C/CO [GERANIOL] | 100
14 | C=CC(C)(O)CCC=C(C)C (stereo not drawn) [LINALOOL] | 100
15 | COC(=O)c1ccccc1O [METHYL SALICYLATE] | 100
16 | OCCc1ccccc1 [PHENYLETHYL ALCOHOL] | 85.2

System: Colletotrichum camelliae
Assay: Antifungal activity against Colletotrichum camelliae assessed as inhibition of mycelial growth at 1000 ug/mL measured after 5 days of cultivation
Assay type: functional
Settings: 120 h, read-out: GI
Outline: as §1

Row | SMILES | inhibition of growth at 1000 µg/mL [%]
17 | C=C[C@]1(C)CC[C@@H](C(C)(C)O)O1 [(E)-LINALOOL OXIDE] | 44.4
18 | OCc1ccccc1 [BENZYL ALCOHOL] | 61.1
19 | CC/C=C\CCO [CIS-3-HEXENOL] | 61.1
20 | C=C[C@]1(C)CC[C@H](C(C)(C)O)O1 [CIS-FURANOID] | 44.4
21 | CC(C)=CCC/C(C)=C/CO [GERANIOL] | 100
22 | C=CC(C)(O)CCC=C(C)C (stereo not drawn) [LINALOOL] | 50
23 | COC(=O)c1ccccc1O [METHYL SALICYLATE] | 55.6
24 | OCCc1ccccc1 [PHENYLETHYL ALCOHOL] | 70.4

System: Colletotrichum camelliae
Assay: Antifungal activity against Colletotrichum camelliae assessed as inhibition of mycelial growth measured after 5 days of cultivation
Assay type: functional
Settings: 120 h
Outline: as §1

Row | SMILES | MIC [µg/mL]
25 | C=C[C@]1(C)CC[C@@H](C(C)(C)O)O1 [(E)-LINALOOL OXIDE] | > 2380
26 | OCc1ccccc1 [BENZYL ALCOHOL] | 2600 (≈ 24 mM)
27 | CC/C=C\CCO [CIS-3-HEXENOL] | > 2120
28 | C=C[C@]1(C)CC[C@H](C(C)(C)O)O1 [CIS-FURANOID] | > 2380
29 | CC(C)=CCC/C(C)=C/CO [GERANIOL] | 440 (≈ 2.85 mM)
30 | C=CC(C)(O)CCC=C(C)C (stereo not drawn) [LINALOOL] | 1380 (≈ 8.92 mM)
31 | COC(=O)c1ccccc1O [METHYL SALICYLATE] | 1770 (≈ 11.6 mM)
32 | OCCc1ccccc1 [PHENYLETHYL ALCOHOL] | 2040 (≈ 16.7 mM)

System: Colletotrichum camelliae
Assay: Antifungal activity against Colletotrichum camelliae assessed as inhibition of mycelial growth at 500 ug/mL measured after 5 days of cultivation
Assay type: functional
Settings: 120 h, read-out: GI
Outline: as §1

Row | SMILES | inhibition of growth at 500 µg/mL [%]
33 | C=C[C@]1(C)CC[C@@H](C(C)(C)O)O1 [(E)-LINALOOL OXIDE] | 40.7
34 | OCc1ccccc1 [BENZYL ALCOHOL] | 46.3
35 | CC/C=C\CCO [CIS-3-HEXENOL] | 44.4
36 | C=C[C@]1(C)CC[C@H](C(C)(C)O)O1 [CIS-FURANOID] | 40.7
37 | CC(C)=CCC/C(C)=C/CO [GERANIOL] | 100
38 | C=CC(C)(O)CCC=C(C)C (stereo not drawn) [LINALOOL] | 46.3
39 | COC(=O)c1ccccc1O [METHYL SALICYLATE] | 50
40 | OCCc1ccccc1 [PHENYLETHYL ALCOHOL] | 46.3

System: Colletotrichum camelliae
Assay: Antifungal activity against Colletotrichum camelliae assessed as inhibition of mycelial growth at 100 ug/mL measured after 5 days of cultivation
Assay type: functional
Settings: 120 h, read-out: GI
Outline: as §1

Row | SMILES | inhibition of growth at 100 µg/mL [%]
41 | C=C[C@]1(C)CC[C@@H](C(C)(C)O)O1 [(E)-LINALOOL OXIDE] | 37
42 | OCc1ccccc1 [BENZYL ALCOHOL] | 44.4
43 | CC/C=C\CCO [CIS-3-HEXENOL] | 42.6
44 | C=C[C@]1(C)CC[C@H](C(C)(C)O)O1 [CIS-FURANOID] | 37
45 | CC(C)=CCC/C(C)=C/CO [GERANIOL] | 58.1
46 | C=CC(C)(O)CCC=C(C)C (stereo not drawn) [LINALOOL] | 37
47 | COC(=O)c1ccccc1O [METHYL SALICYLATE] | 42.6
48 | OCCc1ccccc1 [PHENYLETHYL ALCOHOL] | 51.9

Reference: ChEMBL document CHEMBL3045126, “Antifungal activities of major tea leaf volatile constituents toward Colletorichum camelliae Massea” (2006)
